Reference: ChEMBL document CHEMBL1156932, “Structure based drug design: development of potent and selective factor IXa (FIXa) inhibitors” (J Med Chem, 2010)

Experiments:
Coagulation factor IX = Coagulation factor IX (Homo sapiens, UniProt P00740); experiment: Inhibition of human recombinant factor 9a by amidolytic assay
[1] = Selectivity ratio of Ki for uPA to Ki for human recombinant factor 9a
[2] = Selectivity ratio of Ki for factor 10a to Ki for human recombinant factor 9a
Coagulation factor X = Coagulation factor X (Homo sapiens, UniProt P00742); experiment: Inhibition of factor 10a by amidolytic assay
Method in brief: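 […] taken as the mean of at least three experiments. Variation between runs stated as under 10%.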

[3] = molecular target: Urokinase-type plasminogen activator (Homo sapiens, UniProt P00749)

Chain of Coagulation factor IX (P00740 47-191 limits assumed): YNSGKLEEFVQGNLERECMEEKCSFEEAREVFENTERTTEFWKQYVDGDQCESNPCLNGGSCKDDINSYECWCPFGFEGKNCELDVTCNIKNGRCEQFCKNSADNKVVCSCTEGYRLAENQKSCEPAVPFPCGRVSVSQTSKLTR
Chain of Coagulation factor IX (P00740 227-461 limits assumed): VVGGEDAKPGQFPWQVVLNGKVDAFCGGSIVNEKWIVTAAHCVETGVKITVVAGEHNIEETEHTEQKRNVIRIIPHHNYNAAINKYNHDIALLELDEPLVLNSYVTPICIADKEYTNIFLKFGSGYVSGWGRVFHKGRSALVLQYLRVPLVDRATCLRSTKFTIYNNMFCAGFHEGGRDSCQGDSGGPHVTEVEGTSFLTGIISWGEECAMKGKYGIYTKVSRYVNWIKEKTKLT
Chain of Coagulation factor X (P00742 41-179 limits assumed): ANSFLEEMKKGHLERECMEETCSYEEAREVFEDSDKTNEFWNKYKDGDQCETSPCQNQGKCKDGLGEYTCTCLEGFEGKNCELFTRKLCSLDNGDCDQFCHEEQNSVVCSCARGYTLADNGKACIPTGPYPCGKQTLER
Chain of Coagulation factor X (P00742 235-488 limits assumed): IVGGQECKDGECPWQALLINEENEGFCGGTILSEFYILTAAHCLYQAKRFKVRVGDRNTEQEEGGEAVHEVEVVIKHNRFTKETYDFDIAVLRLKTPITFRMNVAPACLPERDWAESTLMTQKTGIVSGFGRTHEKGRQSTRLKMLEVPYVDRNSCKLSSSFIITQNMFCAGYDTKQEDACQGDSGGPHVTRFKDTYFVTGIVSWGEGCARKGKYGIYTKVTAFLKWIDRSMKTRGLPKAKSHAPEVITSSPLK

Row | SMILES | Ki (Coagulation factor IX) [nM] | Ratio Ki [1] | Ratio Ki [2] | Ki (Coagulation factor X) [nM] | Ki [3] [nM]
1 | N=C(N)c1cc2c(OC(CO)c3ccccc3)cccc2s1 (stereo not drawn) | 270 | – | – | 1740 | –
2 | N=C(N)c1cc2c(OC(CNC(=O)Oc3ccccc3)c3ccccc3)cccc2s1 (stereo not drawn) | 50 | – | – | 560 | 85
3 | N=C(N)c1cc2c(O[C@@H](c3ccccc3)c3nc(-c4ccccc4)no3)cccc2s1 | 270 | – | – | 3970 | 650
4 | COC(=O)C(C)Oc1cccc2sc(C(=N)N)cc12 (stereo not drawn) | 5150 | – | – | > 100000 | 2270
5 | CN(C)CCNC(=O)C(Oc1cccc2sc(C(=N)N)cc12)c1ccccc1 (stereo not drawn) | 1000 | – | – | 3400 | 2130
6 | CN(C)C(=O)c1ccc(NC(=O)C(Oc2cccc3sc(C(=N)N)cc23)c2ccccc2)cc1 (stereo not drawn) | 370 | – | – | 0.6 | 160
7 | N=C(N)c1cc2c(OC(C(=O)Nc3ccc(C(=O)N4CCCC4)cc3)c3ccccc3)cccc2s1 (stereo not drawn) | 290 | – | – | 0.5 | 130
8 | COC(=O)C(Oc1cccc2sc(C(=N)N)cc12)c1ccccc1 (stereo not drawn) | 500 | – | – | 13800 | 500
9 | N=C(N)c1cc2c(OC(CNCc3ccccc3)c3ccccc3)cccc2s1 (stereo not drawn) | 100 | – | – | 250 | 310
10 | CCOC(=O)c1nccn1-c1ccc(NC(=O)C(Oc2cccc3sc(C(=N)N)cc23)c2ccccc2)cc1 (stereo not drawn) | 420 | – | – | 2.6 | 190
11 | N=C(N)c1cc2c(OC(C(=O)Nc3ccccc3)c3ccccc3)cccc2s1 (stereo not drawn) | 170 | – | – | 150 | 140
12 | N=C(N)c1cc2c(OC(C(=O)NCc3ccccc3)c3ccccc3)cccc2s1 (stereo not drawn) | 390 | – | – | 950 | 510
13 | COC(=O)CCNC(=O)C(Oc1cccc2sc(C(=N)N)cc12)c1ccccc1 (stereo not drawn) | 8400 | – | – | – | –
14 | COc1ccccc1NC(=O)C(Oc1cccc2sc(C(=N)N)cc12)c1ccccc1 (stereo not drawn) | 140 | – | – | 70 | 120
15 | CC(=O)NCC(Oc1cccc2sc(C(=N)N)cc12)c1ccccc1 (stereo not drawn) | 340 | – | – | 1300 | 220

Second part, the compound after the results:

Row | Ki (Coagulation factor IX) [nM] | Ratio Ki [1] | Ratio Ki [2] | Ki (Coagulation factor X) [nM] | Ki [3] [nM] | SMILES
16 | 2 | 367 | 292 | 583 | 733 | CC(C)CNCc1ccccc1NC(=O)OCC(Oc1cccc2sc(C(=N)N)cc12)c1ccccc1 (stereo not drawn)
17 | 5 | 45 | 160 | 800 | 226 | COc1ccc(NC(=O)OCC(Oc2cccc3sc(C(=N)N)cc23)c2ccccc2)cc1 (stereo not drawn)
18 | 11 | 5 | 118 | 1300 | 59 | COC(=O)Cn1nc(C)c(NC(=O)OCC(Oc2cccc3sc(C(=N)N)cc23)c2ccccc2)c1C (stereo not drawn)
19 | 7 | 34 | 186 | 1300 | 249 | N=C(N)c1cc2c(OC(COC(=O)Nc3c(F)cccc3F)c3ccccc3)cccc2s1 (stereo not drawn)
20 | 29 | – | – | 960 | 250 | N=C(N)c1cc2c(OC(CNC(=O)Nc3ccccc3)c3ccccc3)cccc2s1 (stereo not drawn)
21 | 130 | – | – | 290 | 170 | COc1cccc(NC(=O)C(Oc2cccc3sc(C(=N)N)cc23)c2ccccc2)c1 (stereo not drawn)
22 | 160 | – | – | 4450 | 270 | N=C(N)c1cc2c(OC(CN)c3ccccc3)cccc2s1 (stereo not drawn)
23 | 97 | – | – | 700 | 210 | CNC(=O)OCC(Oc1cccc2sc(C(=N)N)cc12)c1ccccc1 (stereo not drawn)
24 | 140 | – | – | 52 | 140 | COc1ccc(NC(=O)C(Oc2cccc3sc(C(=N)N)cc23)c2ccccc2)cc1 (stereo not drawn)
25 | 61 | – | – | 830 | 510 | N=C(N)c1cc2c(OC(COC(=O)NCc3ccccc3)c3ccccc3)cccc2s1 (stereo not drawn)
26 | 28 | – | – | 360 | 150 | CCNC(=O)OCC(Oc1cccc2sc(C(=N)N)cc12)c1ccccc1 (stereo not drawn)
